Test results published in ChEMBL document CHEMBL1126006, “Synthesis, specificity, and antifungal activity of inhibitors of the Candida albicans delta 24-sterol methyltransferase” (J Med Chem, 1992).
Converted amounts (≈) assume the structure as drawn. Each block holds one compound with its values, some of them ahead of it.

Columns and labels:
Candida albicans [1] = experiment: In vitro Minimum lethal concentration was determined by microbroth dilution assay on Candida albicans; format: functional
Method in brief: (§1)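 C. albicans strain B311; C. tropicalis and T. glabrata were clinical isolates. Yeasts were pregrown 18 h at 35 °C, 125 rpm, in the test medium, saline-washed three times and counted by hemocytometer. Assay medium was YNB with 0.15% asparagine and 2% glucose, pH 5.5. Final drug 0.10 to 100 μg/mL, 1% DMSO, 4×10^3 cells/mL, quadruplicate wells, 35 °C for 24 h. MLC = first concentration whose subculture (Sabouraud agar, 48 h, 35 °C) gave ≤50 CFU/mL; geometric mean reported.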

Candida tropicalis [2] = experiment: In vitro Minimum inhibitory concentration was determined by microbroth dilution assay on Candida tropicalis; format: functional
Method in brief: (§2)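 Microbroth dilution, 4×10^3 cells/mL (C. albicans B311; C. tropicalis and T. glabrata clinical isolates, pre-grown 18 h at 35 °C and washed) in YNB with asparagine and glucose, pH 5.5; 0.10–100 μg/mL drug, 1% DMSO final; 24 h at 35 °C, quadruplicate wells. MIC read visually as first concentration with marked growth reduction; geometric mean reported.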

Candida albicans [3] = experiment: In vitro Minimum inhibitory concentration was determined by microbroth dilution assay on Candida albicans; format: functional; method in brief: as §2
Nakaseomyces glabratus [4] = experiment: In vitro Minimum lethal concentration was determined by microbroth dilution assay on Torulopsis glabrata; format: functional; method in brief: as §1
Nakaseomyces glabratus [5] = experiment: In vitro Minimum inhibitory concentration was determined by microbroth dilution assay on Torulopsis glabrata; format: functional; method in brief: as §2
Candida tropicalis [6] = experiment: In vitro Minimum lethal concentration was determined by microbroth dilution assay on Candida tropicalis; format: functional; method in brief: as §1
Candida albicans [7] = experiment: Compound was tested for the inhibition of delta24-sterol Methyl transferase
Method in brief: (§3)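 Microsomes from C. albicans ATCC 28367, 0.20 mg microsomal protein per assay; desmosterol as sterol substrate, SAM 25 μM; standard assay pH 7.5. Reversible inhibition patterns and constants fitted by Cleland COMP/NONCOMP, or otherwise by a parabolic competitive inhibition equation, which gives the alpha cooperativity factor for binding of two inhibitor molecules.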

Candida albicans [8] = experiment: Alpha factor which describes the cooperativity of binding of 2 identical inhibitor molecules.; method in brief: as §3
Candida albicans [9] = experiment: Inhibition type against delta 24-sterol Methyl transferase; method in brief: as §3
Candida albicans [10] = experiment: Compound was tested for the inhibition of Delta 24-sterol-C-methyl-transferase; method in brief: as §3
Candida albicans [11] = tested on: Candida albicans

SMILES: C[C@@H]1[C@H](O)[C@@H](C)/C=C/C=C/C=C/C=C/C=C/C=C/C=C/[C@H](O[C@@H]2O[C@H](C)[C@@H](O)[C@H](N)[C@@H]2O)C[C@@H]2O[C@](O)(C[C@@H](O)C[C@@H](O)[C@H](O)CC[C@@H](O)C[C@@H](O)CC(=O)O[C@H]1C)C[C@H](O)[C@H]2C(=O)O [AMPHOTERICIN B]
MLC (Candida albicans [1]): 0.8 µg/mL (≈ 0.866 µM)
MIC (Candida tropicalis [2]): 0.2 µg/mL (≈ 0.216 µM)
MIC (Candida albicans [3]): 0.2 µg/mL (≈ 0.216 µM)
MLC (Nakaseomyces glabratus [4]): 0.4 µg/mL (≈ 0.433 µM)
MIC (Nakaseomyces glabratus [5]): 0.1 µg/mL (≈ 0.108 µM)
MLC (Candida tropicalis [6]): 0.4 µg/mL (≈ 0.433 µM)

Kis (Candida albicans [7]): 21 nM
Alpha c (Candida albicans [8]): 0.02
Inhibition type (Candida albicans [9]): Parabolic competitive
SMILES: CC(C)[S+](C)CC[C@@H](C)C1CC[C@@]2(C)C3=C(CC[C@]12C)[C@@]1(C)CC[C@H](O)C(C)(C)C1CC3 (some centres not stated)

Kis (Candida albicans [7]): 72000 nM
Inhibition type (Candida albicans [9]): Competitive
SMILES: CC(C)SCC[C@@H](C)C1CC[C@@]2(C)C3=C(CC[C@]12C)[C@@]1(C)CC[C@H](O)C(C)(C)C1CC3 (some centres not stated)

SMILES: C[C@H](CCC(=N)N)C1CC[C@@]2(C)C3=C(CC[C@]12C)[C@@]1(C)CC[C@H](O)C(C)(C)C1CC3.O=S(=O)(O)C(F)(F)F (some centres not stated)
MLC (Candida albicans [1]): 12.5 µg/mL
MIC (Candida tropicalis [2]): 0.4 µg/mL
MIC (Candida albicans [3]): 0.2 µg/mL
MLC (Nakaseomyces glabratus [4]): 50 µg/mL
MIC (Nakaseomyces glabratus [5]): 3.1 µg/mL
Kis (Candida albicans [10]): 11 nM
MLC (Candida tropicalis [6]): 12.5 µg/mL
Alpha c (Candida albicans [8]): 0.06
Inhibition type (Candida albicans [9]): Parabolic competitive

SMILES: C[C@H](CCc1nccn1C)C1CC[C@@]2(C)C3=C(CC[C@]12C)[C@@]1(C)CC[C@H](O)C(C)(C)C1CC3 (some centres not stated)
MLC (Candida albicans [1]): >100 µg/mL
MIC (Candida tropicalis [2]): 12.5 µg/mL (≈ 27.6 µM)
MIC (Candida albicans [3]): 0.4 µg/mL (≈ 0.884 µM)
MLC (Nakaseomyces glabratus [4]): >100 µg/mL
MIC (Nakaseomyces glabratus [5]): > 100 µg/mL
Kis (Candida albicans [7]): 5 nM
MLC (Candida tropicalis [6]): 100 µg/mL (≈ 221 µM)
Inhibition type (Candida albicans [9]): Parabolic competitive

SMILES: CC(C)SCC[C@@H](C)C1CCC2C3CC=C4C[C@@H](O)CC[C@]4(C)C3CC[C@@]21C (some centres not stated)
MLC (Candida albicans [1]): >100 µg/mL
MIC (Candida tropicalis [2]): > 100 µg/mL
MIC (Candida albicans [3]): 50 µg/mL (≈ 124 µM)
MLC (Nakaseomyces glabratus [4]): >100 µg/mL
MIC (Nakaseomyces glabratus [5]): > 100 µg/mL
Kis (Candida albicans [10]): 1500 nM
MLC (Candida tropicalis [6]): >100 µg/mL
Inhibition type (Candida albicans [9]): Competitive

SMILES: CC(C)[S+](C)CC[C@@H](C)C1CCC2C3CC=C4C[C@@H](O)CC[C@]4(C)C3CC[C@@]21C.[I-] (some centres not stated)
MLC (Candida albicans [1]): 50 µg/mL
MIC (Candida tropicalis [2]): 0.2 µg/mL
MIC (Candida albicans [3]): 0.2 µg/mL
MLC (Nakaseomyces glabratus [4]): 50 µg/mL
MIC (Nakaseomyces glabratus [5]): 1.6 µg/mL
Kis (Candida albicans [10]): 16 nM
MLC (Candida tropicalis [6]): 6.3 µg/mL
Alpha c (Candida albicans [8]): 0.05
Inhibition type (Candida albicans [9]): Parabolic competitive

Kis (Candida albicans [7]): 20000 nM
Inhibition type (Candida albicans [9]): Competitive
SMILES: CC(C)[S+]([O-])CC[C@@H](C)C1CCC2C3CC=C4C[C@@H](O)CC[C@]4(C)C3CC[C@@]21C (some centres not stated)

SMILES: C[C@H](CCc1ncc[nH]1)C1CC[C@@]2(C)C3=C(CC[C@]12C)[C@@]1(C)CC[C@H](O)C(C)(C)C1CC3 (some centres not stated)
MLC (Candida albicans [1]): >100 µg/mL
MIC (Candida tropicalis [2]): > 100 µg/mL
MIC (Candida albicans [3]): 1.6 µg/mL (≈ 3.65 µM)
MLC (Nakaseomyces glabratus [4]): >100 µg/mL
Kii (Candida albicans [11]): 25 nM
MIC (Nakaseomyces glabratus [5]): > 100 µg/mL
Kis (Candida albicans [7]): 11 nM
MLC (Candida tropicalis [6]): >100 µg/mL
Inhibition type (Candida albicans [9]): Noncompetitive

Kis (Candida albicans [7]): 6 nM
Inhibition type (Candida albicans [9]): Parabolic competitive
SMILES: C[C@H](CCC(N)=[N+](C)C)C1CC[C@@]2(C)C3=C(CC[C@]12C)[C@@]1(C)CC[C@H](O)C(C)(C)C1CC3 (some centres not stated)

SMILES: CC[S+](CC[C@@H](C)C1CCC2C3CC=C4C[C@@H](O)CC[C@]4(C)C3CC[C@@]21C)C(C)C.[I-] (some centres not stated)
MLC (Candida albicans [1]): >100 µg/mL
MIC (Candida tropicalis [2]): 100 µg/mL
MIC (Candida albicans [3]): 100 µg/mL
MLC (Nakaseomyces glabratus [4]): >100 µg/mL
MIC (Nakaseomyces glabratus [5]): > 100 µg/mL
Kis (Candida albicans [7]): 500 nM
MLC (Candida tropicalis [6]): >100 µg/mL
Inhibition type (Candida albicans [9]): Parabolic competitive

SMILES: CC(=O)N1CCN(c2ccc(OCC3COC(Cn4ccnc4)(c4ccc(Cl)cc4Cl)O3)cc2)CC1 (configuration not stated) [KETOCONAZOLE]
MLC (Candida albicans [1]): 12.5 µg/mL (≈ 23.5 µM)
MIC (Candida tropicalis [2]): 1.6 µg/mL (≈ 3.01 µM)
MIC (Candida albicans [3]): 0.1 µg/mL (≈ 0.188 µM)
MLC (Nakaseomyces glabratus [4]): 12.5 pug ml-1
MIC (Nakaseomyces glabratus [5]): 3.1 µg/mL (≈ 5.83 µM)
MLC (Candida tropicalis [6]): 6.3 µg/mL (≈ 11.9 µM)
